Starred links: 1 amine or outer side, 2 acyl side, 3 side chain; linkers in the order of their positions; H or OH if unused. Positions of bridges follow the written chain, without caps; N, C: chain ends. Non-standard residues stand in square brackets, D forms with d. Residues, ends and D or L forms follow the SMILES beside them. βAsp = O=C(O)[C@H](CC(=O)[*:2])N[*:1]; Asu = N[C@@H](CCCCCC(=O)O)C(=O)O; Pen = CC(C)(S)[C@H](N)C(=O)O; hCys = N[C@@H](CCS)C(=O)O; X2 = O=C(CCC[*:2])[*:1]; X1 = O=C(CC[*:2])[*:1]; CO = O=C([*:1])[*:2]
Tests used:
[1] = target: T1, Atrial natriuretic peptide receptor 3 (Mus musculus, UniProt P70180); assay: Binding affinity was determined based on the displacement of [125]r-ANF (99-126) from binding sites on mouse fibroblasts (NIH 3T3) cells (Atrionatriuretic peptide receptor C).
T1 sequence (P70180 whole entry): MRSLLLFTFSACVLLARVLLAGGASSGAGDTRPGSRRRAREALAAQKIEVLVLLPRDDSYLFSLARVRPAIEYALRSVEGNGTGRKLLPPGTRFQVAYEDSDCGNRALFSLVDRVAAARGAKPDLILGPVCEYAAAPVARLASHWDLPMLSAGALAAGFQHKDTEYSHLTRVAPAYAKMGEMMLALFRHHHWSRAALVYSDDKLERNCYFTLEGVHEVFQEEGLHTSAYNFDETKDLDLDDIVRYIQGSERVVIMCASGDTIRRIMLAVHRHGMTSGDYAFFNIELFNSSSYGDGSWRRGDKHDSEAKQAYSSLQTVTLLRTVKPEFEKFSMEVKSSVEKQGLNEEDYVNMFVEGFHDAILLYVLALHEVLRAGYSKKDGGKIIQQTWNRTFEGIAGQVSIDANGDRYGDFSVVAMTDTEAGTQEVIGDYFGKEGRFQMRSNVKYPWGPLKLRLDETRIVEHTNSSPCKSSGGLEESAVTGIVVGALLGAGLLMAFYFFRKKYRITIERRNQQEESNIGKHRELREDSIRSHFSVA

[2] = target: T2, Atrial natriuretic peptide receptor 2 (Bos taurus, UniProt P46197); assay: Binding affinity was determined based on the displacement of [125]r-ANF (99-126) from binding sites on bovine adrenal zona glomerulosa cell membranes (Atrionatriuretic peptide receptor B)
T2 sequence (P46197 whole entry): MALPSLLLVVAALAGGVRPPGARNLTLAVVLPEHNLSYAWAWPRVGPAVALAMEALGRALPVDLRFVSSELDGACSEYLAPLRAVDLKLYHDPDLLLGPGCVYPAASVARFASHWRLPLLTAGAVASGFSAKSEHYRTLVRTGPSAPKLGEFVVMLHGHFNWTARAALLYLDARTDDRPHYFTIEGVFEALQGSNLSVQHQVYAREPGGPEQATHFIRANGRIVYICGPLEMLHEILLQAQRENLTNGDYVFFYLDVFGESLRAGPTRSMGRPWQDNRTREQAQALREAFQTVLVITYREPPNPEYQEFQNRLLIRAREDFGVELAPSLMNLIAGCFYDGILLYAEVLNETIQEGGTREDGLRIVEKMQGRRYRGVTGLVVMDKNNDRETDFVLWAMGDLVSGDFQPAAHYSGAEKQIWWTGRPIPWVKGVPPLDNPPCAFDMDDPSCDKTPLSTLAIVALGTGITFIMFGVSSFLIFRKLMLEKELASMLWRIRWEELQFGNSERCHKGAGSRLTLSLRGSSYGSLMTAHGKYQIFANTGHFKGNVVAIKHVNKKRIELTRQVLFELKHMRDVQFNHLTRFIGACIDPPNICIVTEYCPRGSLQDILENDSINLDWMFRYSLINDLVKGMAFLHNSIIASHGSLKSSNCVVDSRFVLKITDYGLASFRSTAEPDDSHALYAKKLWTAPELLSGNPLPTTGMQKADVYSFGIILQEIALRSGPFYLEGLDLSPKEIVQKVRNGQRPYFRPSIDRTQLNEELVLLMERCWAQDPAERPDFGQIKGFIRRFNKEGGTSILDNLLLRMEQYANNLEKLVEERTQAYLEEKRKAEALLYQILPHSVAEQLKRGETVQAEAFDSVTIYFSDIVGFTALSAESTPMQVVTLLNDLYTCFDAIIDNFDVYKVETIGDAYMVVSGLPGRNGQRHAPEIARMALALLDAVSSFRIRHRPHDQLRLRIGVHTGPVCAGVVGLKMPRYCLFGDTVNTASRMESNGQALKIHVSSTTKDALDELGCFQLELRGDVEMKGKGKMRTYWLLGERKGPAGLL

Oryctolagus cuniculus = species: Oryctolagus cuniculus; assay: Compound was tested for the inhibition of the stimulated contractions of the superfused rabbit thoracic aortic rings.; type: functional, Aorta
Procedure, shortened: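 Rabbit thoracic aorta rings (4 mm) were held isometrically at 10-g resting tension, superfused and precontracted with phenylephrine. Test peptide was added to the superfusate above the tissue in successively higher doses after each recovery. Doses were based on peptide content. EC50 came from the dose-response curve, mean of three determinations ± SEM.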

Rattus norvegicus [3] = species: Rattus norvegicus; assay: Compound was tested for the Na+ excretion for treated over control animals; type: functional
Procedure, shortened: (§1)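 Male Sprague-Dawley rats (300-325 g) under halothane/lidocaine had femoral artery, femoral vein and bladder cannulated. After at least 1 h of recovery in restraint, they received Ringer's (1.2 mL/h), with 10-min urine collections over a 30-min control period. Infusion of 0.5 μg/kg per min for 30 min and a 30-min Ringer's recovery followed. Na+, K+ and Cl- were measured with an electrolyte analyzer, reported as treated minus control μmol/sample. Volume ratio is treated/control over three consecutive 10-min samples, six animals.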

Rattus norvegicus [4] = species: Rattus norvegicus; assay: Compound was tested for antihypertensive activity in DOCA nephrectomized rats.; type: functional
Procedure, shortened: (§2)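 Rats were anesthetized with halothane after skin infiltration with 2% lidocaine, and the femoral artery and vein were cannulated. After recovery, arterial pressure was recorded. A saline control period was followed by i.v. infusion in 30-min steps at 0.1, 0.2, 0.5 and 1.0 μg/kg per min (70 μL/kg per min). Hydralazine (100 μg/kg per min) was given for standardization. ED50 is in nmol/kg per min, from six animals.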

Rattus norvegicus [5] = species: Rattus norvegicus; assay: Compound was tested for the K+ excretion for treated over control animals; type: functional; procedure, shortened: as §1
Rattus norvegicus [6] = species: Rattus norvegicus; assay: Compound was tested for antihypertensive activity in 5/6 nephrectomized rats.; type: functional; procedure, shortened: as §2

CC[C@H](C)[C@@H]1NC(=O)[C@H](CCCN=C(N)N)NC(=O)[C@H](CC(=O)O)NC(=O)[C@H]([C@@H](C)CC)NC(=O)[C@H](CCCN=C(N)N)NC(=O)CNC(=O)CNC(=O)[C@H](Cc2ccccc2)NC(=O)[C@@H](NC(=O)[C@H](CO)NC(=O)[C@@H](N)CO)CSSC[C@@H](C(=O)N[C@@H](CC(N)=O)C(=O)N[C@@H](CO)C(=O)N[C@@H](Cc2ccccc2)C(=O)N[C@@H](CCCN=C(N)N)C(=O)N[C@@H](Cc2ccc(O)cc2)C(=O)O)NC(=O)CNC(=O)[C@H](CC(C)C)NC(=O)CNC(=O)[C@H](CO)NC(=O)[C@H](CCC(N)=O)NC(=O)[C@H](C)NC(=O)CNC1=O (H-SSCFGGRIDRIGAQSGLGCNSFRY-OH; disulfide 3-19) [listing 1 of 2 here] was tested, and the IC50 [1] was 0.35 nM and the IC50 [2] was 1.37 nM.

Work on CC[C@H](C)[C@@H]1NC(=O)[C@H](CCCN=C(N)N)NC(=O)[C@H](CC(=O)O)NC(=O)[C@H]([C@@H](C)CC)NC(=O)[C@H](CCCN=C(N)N)NC(=O)CNC(=O)CNC(=O)[C@H](Cc2ccccc2)NC(=O)CCCCC[C@@H](C(=O)N[C@@H](CC(N)=O)C(=O)N[C@@H](CO)C(=O)N[C@@H](Cc2ccccc2)C(=O)N[C@@H](CCCN=C(N)N)C(=O)N[C@@H](Cc2ccc(O)cc2)C(=O)O)NC(=O)CNC(=O)[C@H](CC(C)C)NC(=O)CNC(=O)[C@H](CO)NC(=O)[C@H](CCC(N)=O)NC(=O)[C@H](C)NC(=O)CNC1=O (FGGRIDRIGAQSGLG[Asu]NSFRY-OH; lactam N-16) yielded an EC50 (Oryctolagus cuniculus) of 4.8e-10 M 50ul-1, an IC50 [1] of 0.78 nM and an IC50 [2] of 28.8 nM.

Molecule CC[C@H](C)[C@H](NC(=O)[C@H](CCCN=C(N)N)NC(=O)[C@H](CC(=O)O)NC(=O)[C@@H](NC(=O)[C@H](CCCN=C(N)N)NC(=O)CNC(=O)CNC(=O)[C@H](Cc1ccccc1)NC(=O)N[C@@H](CC(=O)OC)C(=O)O)[C@@H](C)CC)C(=O)NCC(=O)N[C@@H](C)C(=O)N[C@@H](CCC(N)=O)C(=O)N[C@@H](CO)C(=O)NCC(=O)N[C@@H](CC(C)C)C(=O)NCC(=O)N[C@@H](CS)C(=O)N[C@@H](CC(N)=O)C(=O)N[C@@H](CO)C(=O)N[C@@H](Cc1ccccc1)C(=O)N[C@@H](CCCN=C(N)N)C(=O)N[C@@H](Cc1ccc(O)cc1)C(=O)O ({OMe-βAsp-CO}-FGGRIDRIGAQSGLGCNSFRY-OH) has an Electrolyte excretion (Rattus norvegicus [3]) of 38.1 uM sample-1, an EC50 (Oryctolagus cuniculus) of 1.4e-10 M 50ul-1 and an ED50 (Rattus norvegicus [4]) of over 4 nM/min/kg. It also gave an Electrolyte excretion (Rattus norvegicus [5]) of 23.5 uM sample-1, an ED50 (Rattus norvegicus [6]) of over 2 nM/min/kg and an IC50 [2] of 8.67 nM.

In the case of CC[C@H](C)[C@@H]1NC(=O)[C@H](CCCN=C(N)N)NC(=O)[C@H](CC(=O)O)NC(=O)[C@H]([C@@H](C)CC)NC(=O)[C@H](CCCN=C(N)N)NC(=O)CNC(=O)CNC(=O)[C@H](Cc2ccccc2)NC(=O)CCSCC[C@@H](C(=O)N[C@@H](CC(N)=O)C(=O)N[C@@H](CO)C(=O)N[C@@H](Cc2ccccc2)C(=O)N[C@@H](CCCN=C(N)N)C(=O)N[C@@H](Cc2ccc(O)cc2)C(=O)O)NC(=O)CNC(=O)[C@H](CC(C)C)NC(=O)CNC(=O)[C@H](CO)NC(=O)[C@H](CCC(N)=O)NC(=O)[C@H](C)NC(=O)CNC1=O (FGGRIDRIGAQSGLG[hCys]NSFRY-OH; linker N-16 via X1), the EC50 (Oryctolagus cuniculus) is reported as 3.5e-10 M 50ul-1, the IC50 [1] is reported as 0.21 nM and the IC50 [2] is reported as 7.8 nM.

With CC[C@H](C)[C@@H]1NC(=O)[C@H](CCCN=C(N)N)NC(=O)[C@H](CC(=O)O)NC(=O)[C@H]([C@@H](C)CC)NC(=O)[C@H](CCCN=C(N)N)NC(=O)CNC(=O)CNC(=O)[C@H](Cc2ccccc2)NC(=O)[C@@H](NC(=O)[C@H](CO)NC(=O)[C@@H](N)CO)CSSC[C@@H](C(=O)N[C@@H](CC(N)=O)C(=O)N[C@@H](CO)C(=O)N[C@@H](Cc2ccccc2)C(=O)N[C@@H](CCCN=C(N)N)C(=O)N[C@@H](Cc2ccc(O)cc2)C(=O)O)NC(=O)CNC(=O)[C@H](CC(C)C)NC(=O)CNC(=O)[C@H](CO)NC(=O)[C@H](CCC(N)=O)NC(=O)[C@H](C)NC(=O)CNC1=O (H-SSCFGGRIDRIGAQSGLGCNSFRY-OH; disulfide 3-19) [listing 2 of 2 here] the EC50 (Oryctolagus cuniculus) was 8.9e-11 M 50ul-1.

Molecule CC[C@H](C)[C@@H]1NC(=O)[C@H](CCCN=C(N)N)NC(=O)[C@H](CC(=O)O)NC(=O)[C@H]([C@@H](C)CC)NC(=O)[C@H](CCCN=C(N)N)NC(=O)CNC(=O)CNC(=O)[C@H](Cc2ccccc2)NC(=O)CCCSC[C@@H](C(=O)N[C@@H](CC(N)=O)C(=O)N[C@@H](CO)C(=O)N[C@@H](Cc2ccccc2)C(=O)N[C@@H](CCCN=C(N)N)C(=O)N[C@@H](Cc2ccc(O)cc2)C(=O)O)NC(=O)CNC(=O)[C@H](CC(C)C)NC(=O)CNC(=O)[C@H](CO)NC(=O)[C@H](CCC(N)=O)NC(=O)[C@H](C)NC(=O)CNC1=O (FGGRIDRIGAQSGLGCNSFRY-OH; linker N-16 via X2) has an EC50 (Oryctolagus cuniculus) of 2.6e-10 M 50ul-1, an IC50 [1] of 0.56 nM and an IC50 [2] of 6.17 nM.

With CC[C@H](C)[C@@H]1NC(=O)[C@H](CCCN=C(N)N)NC(=O)[C@H](CC(=O)O)NC(=O)[C@H]([C@@H](C)CC)NC(=O)[C@H](CCCN=C(N)N)NC(=O)CNC(=O)CNC(=O)[C@H](Cc2ccccc2)NC(=O)CCCSC(C)(C)[C@@H](C(=O)N[C@@H](CC(N)=O)C(=O)N[C@@H](CO)C(=O)N[C@@H](Cc2ccccc2)C(=O)N[C@@H](CCCN=C(N)N)C(=O)N[C@@H](Cc2ccc(O)cc2)C(=O)O)NC(=O)CNC(=O)[C@H](CC(C)C)NC(=O)CNC(=O)[C@H](CO)NC(=O)[C@H](CCC(N)=O)NC(=O)[C@H](C)NC(=O)CNC1=O (FGGRIDRIGAQSGLG[Pen]NSFRY-OH; linker N-16 via X2) the EC50 (Oryctolagus cuniculus) was 6.8e-10 M 50ul-1, the IC50 [1] was 0.35 nM and the IC50 [2] was 7.8 nM.

CC[C@H](C)[C@@H]1NC(=O)[C@H](CCCN=C(N)N)NC(=O)[C@H](CC(=O)O)NC(=O)[C@H]([C@@H](C)CC)NC(=O)[C@H](CCCN=C(N)N)NC(=O)CNC(=O)CNC(=O)[C@H](Cc2ccccc2)NC(=O)CCC=CC[C@@H](C(=O)N[C@@H](CC(N)=O)C(=O)N[C@@H](CO)C(=O)N[C@@H](Cc2ccccc2)C(=O)N[C@@H](CCCN=C(N)N)C(=O)N[C@@H](Cc2ccc(O)cc2)C(=O)O)NC(=O)CNC(=O)[C@H](CC(C)C)NC(=O)CNC(=O)[C@H](CO)NC(=O)[C@H](CCC(N)=O)NC(=O)[C@H](C)NC(=O)CNC1=O was tested, and the EC50 (Oryctolagus cuniculus) was 5.5e-10 M 50ul-1, the IC50 [1] was 0.63 nM and the IC50 [2] was 51 nM.

Reference: ChEMBL document CHEMBL1124824, “Synthesis and biological activity of atrial natriuretic factor analogues: effect of modifications to the disulfide bridge” (J Med Chem, 1990)
